Test results reported in ChEMBL document CHEMBL2062375, “Discovery of an orally efficacious inhibitor of anaplastic lymphoma kinase” (J Med Chem, 2012).

Tests used:
[1] = Drug level in SCID/beige mouse tumor xenografted with human KARPAS299 cells expressing NPM-ALK at 10 mg/kg, po bid after 2 hrs post last dose by LC-MS/MS analysis; assay type: ADME, organism-based, Neoplasm, KARPAS-299; set-up: dose 10 mg/kg, route oral; details: read-out: Drug uptake
Method in brief: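 Female SCID/beige mice, 6–8 weeks old, implanted sc in the left flank with exponentially growing Karpas-299 cells. At about 600 mm³ tumours, mice were randomized (8–10/group) and given PEG400 vehicle or compound orally b.i.d., 100 μL, for 12 days. Tumour volume (0.5236LW(L+W)/2) and body weight were recorded every 2–3 days; Mann–Whitney test. Plasma and tumour levels were measured by LC-MS/MS 2 h after the final dose, mean ± SEM.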

[2] = Oral bioavailability in Beagle dog at 10 mg/kg; assay type: ADME, organism-based, Canis lupus familiaris; details: in vivo
Method in brief: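 PK: overnight-fasted animals. Rat oral gavage 5 mL/kg in 40% HPβCD, serial tail-vein blood over 6 h. Dog oral gavage 1 mL/kg, monkey nasogastric 2 mL/kg, femoral-vein blood over 24 h. Plasma protein-precipitated with acetonitrile, LCMS/MS with internal standard; noncompartmental analysis, individual animals n = 3, mean ± SEM.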

[3] = molecular target: NUAK family SNF1-like kinase 1 (Homo sapiens) (UniProt O60285); details: 1 uM
NUAK family SNF1-like kinase 1 (Homo sapiens), sequence (O60285 whole entry): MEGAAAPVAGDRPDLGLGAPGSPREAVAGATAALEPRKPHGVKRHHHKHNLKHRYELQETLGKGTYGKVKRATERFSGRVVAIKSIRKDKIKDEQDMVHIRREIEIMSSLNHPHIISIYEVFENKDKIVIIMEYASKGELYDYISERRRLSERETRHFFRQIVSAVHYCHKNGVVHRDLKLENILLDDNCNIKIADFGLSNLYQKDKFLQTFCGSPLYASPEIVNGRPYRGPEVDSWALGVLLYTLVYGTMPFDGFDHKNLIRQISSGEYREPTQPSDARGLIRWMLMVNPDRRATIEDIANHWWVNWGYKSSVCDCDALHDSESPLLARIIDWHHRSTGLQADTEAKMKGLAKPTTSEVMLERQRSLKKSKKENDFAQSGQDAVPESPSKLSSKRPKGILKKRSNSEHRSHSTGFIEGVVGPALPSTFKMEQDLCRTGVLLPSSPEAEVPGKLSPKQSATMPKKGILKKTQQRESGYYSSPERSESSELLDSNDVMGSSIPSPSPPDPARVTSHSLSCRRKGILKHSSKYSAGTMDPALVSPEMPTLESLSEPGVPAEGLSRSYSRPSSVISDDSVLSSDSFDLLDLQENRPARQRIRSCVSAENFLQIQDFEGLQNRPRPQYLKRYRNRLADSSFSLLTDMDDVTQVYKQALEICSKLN

[4] = molecular target: Mitogen-activated protein kinase kinase kinase kinase 2 (Homo sapiens) (UniProt Q12851); details: 1 uM
[5] = AUC in Sprague-Dawley rat at 10 mg/kg, po; assay type: ADME, organism-based; set-up: dose 10 mg/kg, route oral; details: plasma
Method in brief: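 Rat PK. IV via the lateral tail vein, 1 mL/kg in 3% DMSO/30% Solutol/67% PBS, or oral gavage at 5 mL/kg in 40% HPβCD, after an overnight fast. Serial tail-vein blood was taken into heparin over 6 h. Plasma was acetonitrile-precipitated and analysed by LC-MS/MS. Parameters were noncompartmental, n = 3, mean ± SEM.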

[6] = molecular target: Tyrosine-protein kinase Fes/Fps (Homo sapiens, UniProt P07332); assay: Inhibition of human Fes
Tyrosine-protein kinase Fes/Fps, sequence (P07332 whole entry): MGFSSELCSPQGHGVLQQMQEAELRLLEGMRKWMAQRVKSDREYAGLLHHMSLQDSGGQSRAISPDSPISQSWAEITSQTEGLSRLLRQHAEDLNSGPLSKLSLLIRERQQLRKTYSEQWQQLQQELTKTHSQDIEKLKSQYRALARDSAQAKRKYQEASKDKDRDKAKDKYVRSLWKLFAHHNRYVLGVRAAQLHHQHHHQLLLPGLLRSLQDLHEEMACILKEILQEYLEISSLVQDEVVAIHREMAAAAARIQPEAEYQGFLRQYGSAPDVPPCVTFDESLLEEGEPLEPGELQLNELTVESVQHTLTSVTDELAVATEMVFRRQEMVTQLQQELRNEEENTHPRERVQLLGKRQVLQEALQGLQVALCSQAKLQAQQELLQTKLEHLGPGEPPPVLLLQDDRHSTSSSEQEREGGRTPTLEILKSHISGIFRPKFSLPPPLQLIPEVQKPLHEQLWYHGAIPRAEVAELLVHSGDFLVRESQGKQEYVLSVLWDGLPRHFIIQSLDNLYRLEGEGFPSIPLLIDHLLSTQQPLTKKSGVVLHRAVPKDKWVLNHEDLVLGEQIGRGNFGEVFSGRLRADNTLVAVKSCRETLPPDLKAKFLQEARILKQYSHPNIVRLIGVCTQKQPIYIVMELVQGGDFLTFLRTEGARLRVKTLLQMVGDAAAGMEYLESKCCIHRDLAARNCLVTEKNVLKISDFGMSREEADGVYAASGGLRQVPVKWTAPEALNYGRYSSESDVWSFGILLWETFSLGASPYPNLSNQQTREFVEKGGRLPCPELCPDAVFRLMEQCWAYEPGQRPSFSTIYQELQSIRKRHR
Method in brief: (§1)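 Millipore KinaseProfiler activity assays on a 259-kinase panel; kinases inhibited by ≥90% at 1 μM then taken to full IC50 determination.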

[7] = AUC in CD-1 mouse at 1 mg/kg, iv; assay type: ADME, organism-based; set-up: dose 1 mg/kg, route intravenous; details: plasma
Method in brief: (§2)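 Mouse PK. IV via the lateral tail vein in 3% DMSO/30% Solutol/67% PBS, or oral gavage in 100% PEG400, 100 μL dose volume, after an overnight fast. Trunk blood was taken from three mice per time point over 6 h. Plasma was acetonitrile-precipitated and analysed by LC-MS/MS. Parameters were derived noncompartmentally.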

[8] = Cmax in cynomolgus monkey at 10 mg/kg, po; assay type: ADME, organism-based, Macaca fascicularis; set-up: dose 10 mg/kg, route oral; details: in vivo
Method in brief: (§3)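 Dog and monkey PK. IV 0.5 mL/kg in 40% HPβCD via the saphenous vein. Oral dosing was 1 mL/kg by gavage in dogs and 2 mL/kg by nasogastric tube in monkeys, after an overnight fast. Serial femoral-vein blood was taken into heparin over 24 h. Plasma was acetonitrile-precipitated and analysed by LC-MS/MS. Parameters were noncompartmental, n = 3, mean ± SEM.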

[9] = Plasma concentration in SCID mouse xenografted with human KARPAS299 cells expressing NPM-ALK at 30 mg/kg, po after 12 hrs by LC-MS/MS analysis; assay type: ADME, organism-based, KARPAS-299; set-up: dose 30 mg/kg, route oral
Method in brief: (§4)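 Pharmacodynamic study: SCID mice bearing subcutaneous Karpas-299 xenografts given single 30 mg/kg oral dose; plasma drug levels measured by LCMS/MS, reported as mean ± SEM.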

[10] = Cmax in rat at 10 mg/kg, po; assay type: ADME, organism-based; set-up: dose 10 mg/kg, route oral; details: in vivo
Method in brief: (§5)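 Rat oral dose escalation at 10, 30, 55 and 100 mg/kg. Gavage at 5 mL/kg in 40% HPβCD after an overnight fast. Serial tail-vein blood was drawn into heparinized tubes. Plasma was protein-precipitated with acetonitrile and assayed by LC-MS/MS. Cmax and AUC0–12 were derived noncompartmentally; n = 2 at 10 mg/kg.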

[11] = Plasma concentration in SCID mouse xenografted with human KARPAS299 cells expressing NPM-ALK at 30 mg/kg, po after 24 hrs by LC-MS/MS analysis; assay type: ADME, organism-based, KARPAS-299; set-up: dose 30 mg/kg, route oral; method in brief: as §4
[12] = AUC in SCID mouse at 1 mg/kg, iv; assay type: ADME, organism-based; set-up: dose 1 mg/kg, route intravenous; details: plasma; method in brief: as §2
[13] = molecular target: Ribosomal protein S6 kinase alpha-3 (Homo sapiens, UniProt P51812); details: 1 uM
[14] = AUC (0 to 12 hrs) in rat 55 mg/kg, po; assay type: ADME, organism-based; set-up: time < 12 hr, dose 55 mg/kg, route oral; details: plasma; method in brief: as §5
[15] = AUC in Beagle dog at 1 mg/kg, iv; assay type: ADME, organism-based, Canis lupus familiaris; set-up: dose 1 mg/kg, route intravenous; details: plasma; method in brief: as §3
[16] = molecular target: T1, ALK tyrosine kinase receptor (Homo sapiens, UniProt Q9UM73); assay: Inhibition of human ALK cytoplasmic domain expressed in baculovirus using GST-PLCgamma as substrate preincubated for 15 mins before substrate addition measured after 1 hr by time resolved fluorescence assay
T1 sequence (Q9UM73 whole entry, the tested form may be a part): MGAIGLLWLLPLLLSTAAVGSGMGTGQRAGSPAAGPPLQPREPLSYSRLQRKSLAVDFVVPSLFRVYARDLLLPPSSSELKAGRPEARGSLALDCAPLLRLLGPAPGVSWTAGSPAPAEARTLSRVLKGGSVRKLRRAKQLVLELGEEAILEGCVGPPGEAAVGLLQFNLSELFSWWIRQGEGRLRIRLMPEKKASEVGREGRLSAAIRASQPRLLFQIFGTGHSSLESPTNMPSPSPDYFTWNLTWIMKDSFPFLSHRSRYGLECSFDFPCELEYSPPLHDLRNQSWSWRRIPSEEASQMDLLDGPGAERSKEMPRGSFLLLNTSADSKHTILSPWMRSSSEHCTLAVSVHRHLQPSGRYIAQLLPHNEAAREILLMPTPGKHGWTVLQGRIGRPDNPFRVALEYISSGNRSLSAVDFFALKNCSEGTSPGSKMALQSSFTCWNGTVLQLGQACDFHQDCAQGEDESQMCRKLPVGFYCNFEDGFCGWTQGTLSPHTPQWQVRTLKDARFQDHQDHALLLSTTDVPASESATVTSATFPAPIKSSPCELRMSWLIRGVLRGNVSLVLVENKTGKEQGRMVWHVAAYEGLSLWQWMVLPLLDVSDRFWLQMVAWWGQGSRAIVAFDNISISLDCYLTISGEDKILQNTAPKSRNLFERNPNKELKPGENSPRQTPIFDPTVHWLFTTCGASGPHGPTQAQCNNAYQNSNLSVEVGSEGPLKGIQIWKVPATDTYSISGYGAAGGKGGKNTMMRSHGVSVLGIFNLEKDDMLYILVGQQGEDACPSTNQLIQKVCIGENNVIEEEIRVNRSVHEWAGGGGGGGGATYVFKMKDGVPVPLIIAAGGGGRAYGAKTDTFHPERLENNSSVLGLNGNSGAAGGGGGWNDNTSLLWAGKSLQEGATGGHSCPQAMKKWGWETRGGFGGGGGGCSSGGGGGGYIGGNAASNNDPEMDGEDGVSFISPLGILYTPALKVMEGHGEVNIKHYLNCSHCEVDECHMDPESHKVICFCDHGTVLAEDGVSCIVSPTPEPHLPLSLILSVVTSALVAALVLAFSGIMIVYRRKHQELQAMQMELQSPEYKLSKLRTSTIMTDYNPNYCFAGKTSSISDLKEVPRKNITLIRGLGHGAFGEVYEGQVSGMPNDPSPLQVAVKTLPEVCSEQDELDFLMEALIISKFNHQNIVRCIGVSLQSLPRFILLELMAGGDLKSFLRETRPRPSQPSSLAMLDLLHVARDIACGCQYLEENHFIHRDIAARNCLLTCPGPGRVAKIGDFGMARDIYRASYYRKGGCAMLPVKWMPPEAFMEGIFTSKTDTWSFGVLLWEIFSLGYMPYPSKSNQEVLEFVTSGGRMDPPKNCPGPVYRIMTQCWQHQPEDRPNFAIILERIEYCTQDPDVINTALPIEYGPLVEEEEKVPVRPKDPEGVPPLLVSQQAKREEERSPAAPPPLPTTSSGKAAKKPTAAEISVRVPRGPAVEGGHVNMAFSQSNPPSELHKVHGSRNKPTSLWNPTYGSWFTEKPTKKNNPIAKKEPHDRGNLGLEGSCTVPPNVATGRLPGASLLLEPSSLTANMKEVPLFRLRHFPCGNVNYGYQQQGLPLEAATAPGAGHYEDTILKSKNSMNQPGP

Mus musculus = assay: Inhibition of NPM-ALK phosphorylation in human KARPAS299 cells xenografted in SCID mouse tumor at 30 mg/kg, po qd after 12 hrs by immunoblotting; assay type: functional; details: KARPAS-299, 12 h
Method in brief: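 SCID mice bearing sc Karpas-299 xenografts received a single 30 mg/kg oral dose. Phospho- and total NPM-ALK in tumour samples were detected by immunoblotting, and relative NPM-ALK phosphorylation was calculated.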

[17] = Volume of distribution in Beagle dog at 1 mg/kg, iv; assay type: ADME, organism-based, Canis lupus familiaris; set-up: dose 1 mg/kg, route intravenous; details: in vivo
Method in brief: (§6)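 IV PK: rats via lateral tail vein (1 mL/kg; 3% DMSO/30% Solutol/67% PBS), serial tail-vein blood over 6 h. Dogs and monkeys via saphenous vein (0.5 mL/kg in 40% HPβCD), femoral-vein blood over 24 h. Acetonitrile protein precipitation, LCMS/MS; noncompartmental parameters from individual animals, n = 3, mean ± SEM.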

[18] = molecular target: Ribosomal protein S6 kinase alpha-2 (Homo sapiens, UniProt Q15349); assay: Inhibition of human Rsk3; method in brief: as §1
[19] = Plasma concentration in SCID mouse xenografted with human KARPAS299 cells expressing NPM-ALK at 30 mg/kg, po after 2 hrs by LC-MS/MS analysis; assay type: ADME, organism-based, KARPAS-299; set-up: dose 30 mg/kg, route oral; method in brief: as §4
[20] = molecular target: Protein-tyrosine kinase 6 (Homo sapiens, UniProt Q13882); details: 1 uM
Protein-tyrosine kinase 6, sequence (Q13882 whole entry, looked up): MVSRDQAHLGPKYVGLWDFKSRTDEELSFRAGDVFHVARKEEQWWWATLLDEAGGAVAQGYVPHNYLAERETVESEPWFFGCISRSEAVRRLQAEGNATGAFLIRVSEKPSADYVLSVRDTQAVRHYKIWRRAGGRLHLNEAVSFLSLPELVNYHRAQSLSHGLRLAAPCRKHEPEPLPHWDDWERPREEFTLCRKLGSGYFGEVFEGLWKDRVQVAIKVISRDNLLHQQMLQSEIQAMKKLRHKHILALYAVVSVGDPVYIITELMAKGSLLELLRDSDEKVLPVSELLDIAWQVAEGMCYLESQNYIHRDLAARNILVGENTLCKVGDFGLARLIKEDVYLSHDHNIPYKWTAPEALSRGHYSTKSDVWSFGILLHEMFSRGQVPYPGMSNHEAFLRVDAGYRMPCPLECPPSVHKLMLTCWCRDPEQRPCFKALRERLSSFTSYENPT

[21] = Plasma clearance in cynomolgus monkey at 1 mg/kg, iv; assay type: ADME, organism-based, Macaca fascicularis; set-up: dose 1 mg/kg, route intravenous; method in brief: as §6
[22] = molecular target: T1, ALK tyrosine kinase receptor; assay: Inhibition of ALK tyrosine phosphorylation in human Karpas-299 cells after 2 hrs in presence of mouse plasma; assay type: cell-based
[23] = molecular target: Tyrosine-protein kinase Fer (Homo sapiens, UniProt P16591); details: 1 uM
Tyrosine-protein kinase Fer, sequence (P16591 whole entry, looked up): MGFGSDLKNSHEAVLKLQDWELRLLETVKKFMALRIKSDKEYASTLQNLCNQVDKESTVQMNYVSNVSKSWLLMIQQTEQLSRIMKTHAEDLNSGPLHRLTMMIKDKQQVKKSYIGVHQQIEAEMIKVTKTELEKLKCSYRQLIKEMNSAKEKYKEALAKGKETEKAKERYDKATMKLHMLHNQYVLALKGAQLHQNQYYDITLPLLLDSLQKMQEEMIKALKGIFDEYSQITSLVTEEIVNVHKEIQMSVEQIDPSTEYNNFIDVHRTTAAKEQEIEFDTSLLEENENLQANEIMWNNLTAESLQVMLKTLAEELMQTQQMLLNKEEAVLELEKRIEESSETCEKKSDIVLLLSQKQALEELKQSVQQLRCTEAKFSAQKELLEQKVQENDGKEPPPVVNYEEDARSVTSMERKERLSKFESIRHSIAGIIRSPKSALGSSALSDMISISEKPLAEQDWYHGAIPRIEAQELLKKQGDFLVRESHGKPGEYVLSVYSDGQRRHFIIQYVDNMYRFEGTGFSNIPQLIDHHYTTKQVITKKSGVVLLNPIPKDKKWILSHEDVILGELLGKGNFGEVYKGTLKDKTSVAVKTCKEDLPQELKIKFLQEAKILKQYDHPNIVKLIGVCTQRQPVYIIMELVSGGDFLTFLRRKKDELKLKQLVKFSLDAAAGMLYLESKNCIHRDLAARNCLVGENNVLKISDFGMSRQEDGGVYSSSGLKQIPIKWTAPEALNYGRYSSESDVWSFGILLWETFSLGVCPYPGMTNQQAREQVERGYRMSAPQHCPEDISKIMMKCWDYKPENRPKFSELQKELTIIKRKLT

[24] = AUC (0 to 12 hrs) in rat 100 mg/kg, po; assay type: ADME, organism-based; set-up: time < 12 hr, dose 100 mg/kg, route oral; details: plasma; method in brief: as §5
[25] = AUC in cynomolgus monkey at 10 mg/kg, po; assay type: ADME, organism-based, Macaca fascicularis; set-up: dose 10 mg/kg, route oral; details: plasma; method in brief: as §3
[26] = Plasma concentration in SCID mouse xenografted with human KARPAS299 cells expressing NPM-ALK at 30 mg/kg, po after 6 hrs by LC-MS/MS analysis; assay type: ADME, organism-based, KARPAS-299; set-up: dose 30 mg/kg, route oral; method in brief: as §4
[27] = Half life in CD-1 mouse at 1 mg/kg, iv; assay type: ADME, organism-based; set-up: dose 1 mg/kg, route intravenous; details: in vivo; method in brief: as §2
[28] = molecular target: Ribosomal protein S6 kinase alpha-6 (Homo sapiens, UniProt Q9UK32); details: 1 uM
[29] = molecular target: Mitogen-activated protein kinase 8 (Homo sapiens, UniProt P45983); assay: Inhibition of human JNK1alpha1; method in brief: as §1
Mitogen-activated protein kinase 8, sequence (P45983 whole entry): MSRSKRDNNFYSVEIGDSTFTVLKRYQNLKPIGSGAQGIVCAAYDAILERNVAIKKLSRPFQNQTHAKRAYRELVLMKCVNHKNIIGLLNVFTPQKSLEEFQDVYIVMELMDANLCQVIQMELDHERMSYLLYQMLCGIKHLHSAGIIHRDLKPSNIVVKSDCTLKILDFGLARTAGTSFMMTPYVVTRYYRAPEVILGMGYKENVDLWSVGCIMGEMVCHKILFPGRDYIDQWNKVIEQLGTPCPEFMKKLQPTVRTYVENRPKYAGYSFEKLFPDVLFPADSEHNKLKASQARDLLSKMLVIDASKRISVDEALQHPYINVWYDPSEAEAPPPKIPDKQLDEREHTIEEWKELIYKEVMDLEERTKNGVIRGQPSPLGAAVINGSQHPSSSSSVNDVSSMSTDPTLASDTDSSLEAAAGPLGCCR

COc1c(Nc2ncc(Cl)c(N[C@H]3[C@@H](C(N)=O)[C@@H]4C=C[C@H]3C4)n2)ccc2c1CC[C@@H](N1CCOCC1)CC2
concentration at 2 h [1]: 686 ng/g
bioavailability [2]: 52%
inhibition [3]: > 90%
inhibition [4]: > 90%
AUC [5]: 4830 ng·h/mL
IC50 [6]: 99 nM
AUC [7]: 584 ng·h/mL
Cmax [8]: 170 ng/mL
concentration at 12 h [9]: 1570 ng/mL
Cmax [10]: 349 ng/mL
concentration at 24 h [11]: 12 ng/mL
AUC [12]: 3020 ng·h/mL
inhibition [13]: > 90%
AUC(0-t) at 12 h [14]: 24100 ng·h/mL
AUC [15]: 409 ng·h/mL
IC50 [16]: 1.9 nM
inhibition in vivo at 30 mg/kg (Mus musculus): > 90%
Vd [17]: 8.2 L/kg
IC50 [18]: 7 nM
concentration at 2 h [19]: 4180 ng/mL
inhibition [20]: > 90%
clearance [21]: 28 mL/min/kg
IC50 [22]: 20 nM
inhibition [23]: > 90%
AUC(0-t) at 12 h [24]: 38200 ng·h/mL
AUC [25]: 954 ng·h/mL
concentration at 6 h [26]: 3840 ng/mL
half-life [27]: 42 min
inhibition [28]: > 90%
IC50 [29]: 112 nM
